Test results as given in ChEMBL document CHEMBL1932935, “Synthesis and biological effects of some kynurenic acid analogs” (Bioorg Med Chem, 2011).
Calls of active or inactive are those of the source. The calls are words filed in the database; no cut-off is given here.

Key:
Hippocampus = assay: Antiexcitatory activity in rat hippocampus pyramidal CA1 region assessed as reduction in field excitatory postsynaptic potential at 16 uM by electrophysiologic method; type: functional
Outline: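 Acute rat hippocampal slices; recording solution ACSF with 3 mM CaCl2 and 1.5 mM MgSO4, 1.5–2 mL/min flow, 34 °C. Schaffer collaterals stimulated; fEPSP amplitude recorded in CA1 pyramidal layer before, during and after bath application of compound in ACSF. Amplitudes normalized to 10-min control period; four slices per compound.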

Mus musculus [1] = assay: Toxicity in C57/BL6 mouse assessed as decrease in number of rearings dosed intraperitoneally equimolar to 200 mg/kg KYNA-1 as single dose measured after 2 hrs by open field test; type: organism-based, C57Bl/6; set-up: dose 200 mg/kg, route intraperitoneal; conditions: in vivo, ip
Outline: (§1)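 Six-week-old male C57Bl/6 mice, dosed ip once daily at 5 mL/kg in distilled water adjusted to pH 6.5; saline controls. Acute testing was 2 h after a single dose; chronic testing was on day 9, 2 h after the last of 9 daily doses. Each mouse was placed in a black open-field box (48×48×40 cm) and video-tracked for 5 min, scoring ambulation time, mean velocity and rearings.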

Mus musculus [2] = assay: Toxicity in C57/BL6 mouse assessed as effect on movement velocity dosed intraperitoneally equimolar to 200 mg/kg KYNA-1 as single dose measured after 2 hrs by open field test; type: organism-based, C57Bl/6; set-up: dose 200 mg/kg, route intraperitoneal; conditions: in vivo, ip; outline: as §1
Mus musculus [3] = assay: Toxicity in C57/BL6 mouse assessed as effect on movement velocity dosed intraperitoneally equimolar to 200 mg/kg KYNA-1 for 9 days measured after 2 hrs post last dose by open field test; type: organism-based, C57Bl/6; set-up: dose 200 mg/kg, route intraperitoneal; conditions: in vivo, ip; outline: as §1
Mus musculus [4] = assay: Toxicity in C57/BL6 mouse assessed as effect on ambulation time dosed intraperitoneally equimolar to 200 mg/kg KYNA-1 as single dose measured after 2 hrs by open field test; type: organism-based, C57Bl/6; set-up: dose 200 mg/kg, route intraperitoneal; conditions: in vivo, ip; outline: as §1
Mus musculus [5] = assay: Toxicity in C57/BL6 mouse assessed as effect on ambulation time dosed intraperitoneally equimolar to 200 mg/kg KYNA-1 for 9 days measured after 2 hrs post last dose by open field test; type: organism-based, C57Bl/6; set-up: dose 200 mg/kg, route intraperitoneal; conditions: in vivo, ip; outline: as §1
Mus musculus [6] = assay: Toxicity in C57/BL6 mouse assessed as decrease in number of rearings dosed intraperitoneally equimolar to 200 mg/kg KYNA-1 for 9 days measured after 2 hrs post last dose by open field test; type: organism-based, C57Bl/6; set-up: dose 200 mg/kg, route intraperitoneal; conditions: in vivo, ip; outline: as §1
Rattus norvegicus [7] = assay: Inhibition of NMDA in intraperitoneally dosed Wistar rat hippocampus pyramidal CA1 region assessed as reduction in amplitude of population spike by electrophysologic method; type: functional, organism-based
Mus musculus [8] = assay: Toxicity in C57/BL6 mouse assessed as effect on movement velocity at 200 mg/kg, ip for 9 days measured after 2 hrs post last dose by open field test; type: organism-based, C57Bl/6; set-up: dose 200 mg/kg, route intraperitoneal; conditions: in vivo; outline: as §1
Mus musculus [9] = assay: Toxicity in C57/BL6 mouse assessed as decrease in number of rearings at 200 mg/kg, ip administered as single dose measured after 2 hrs by open field test; type: organism-based, C57Bl/6; set-up: dose 200 mg/kg, route intraperitoneal; conditions: in vivo; outline: as §1
Mus musculus [10] = assay: Toxicity in C57/BL6 mouse assessed as effect on movement velocity at 200 mg/kg, ip administered as single dose measured after 2 hrs by open field test; type: organism-based, C57Bl/6; set-up: dose 200 mg/kg, route intraperitoneal; conditions: in vivo; outline: as §1
Mus musculus [11] = assay: Toxicity in C57/BL6 mouse assessed as effect on ambulation time at 200 mg/kg, ip administered as single dose measured after 2 hrs by open field test; type: organism-based, C57Bl/6; set-up: dose 200 mg/kg, route intraperitoneal; conditions: in vivo; outline: as §1
Rattus norvegicus [12] = assay: Inhibition of NMDA in Wistar rat hippocampus pyramidal CA1 region assessed as reduction in amplitude of population spike at 200 mg/kg/day, ip up to 90 mins by electrophysologic method; type: functional; conditions: 1.5 h, read-out: INH, route intraperitoneal
Mus musculus [13] = assay: Toxicity in C57/BL6 mouse assessed as effect on ambulation time at 200 mg/kg, ip for 9 days measured after 2 hrs post last dose by open field test; type: organism-based, C57Bl/6; set-up: dose 200 mg/kg, route intraperitoneal; conditions: in vivo; outline: as §1
Rattus norvegicus [14] = assay: Inhibition of NMDA in Wistar rat hippocampus pyramidal CA1 region assessed as reduction in amplitude of population spike at 200 mg/kg/day, ip measured up to 60 mins by electrophysologic method; type: functional; conditions: 1 h, read-out: INH, route intraperitoneal
Mus musculus [15] = assay: Toxicity in C57/BL6 mouse assessed as decrease in number of rearings at 200 mg/kg, ip for 9 days measured after 2 hrs post last dose by open field test; type: organism-based, C57Bl/6; set-up: dose 200 mg/kg, route intraperitoneal; conditions: in vivo; outline: as §1

SMILES: CN1CCCCC1CNC(=O)c1cc(=O)c2ccccc2[nH]1 (centres undefined)
- Activity (Hippocampus): inactive

SMILES: CN(C)CCCNC(=O)c1cc(O)c2ccccc2n1.Cl
- Activity (Mus musculus [1]): Non-toxic
- Activity (Mus musculus [2]): Non-toxic
- Activity (Mus musculus [3]): Non-toxic
- Activity (Mus musculus [4]): Non-toxic
- Activity (Mus musculus [5]): Non-toxic
- Activity (Mus musculus [6]): Non-toxic

SMILES: O=C(O)c1cc(=O)c2ccccc2[nH]1 [TRANSTORINE]
- Activity (Hippocampus): 70%

SMILES: Cl.O=C(NCCN1CCCC1)c1cc(O)c2ccccc2n1
- Activity (Mus musculus [1]): Non-toxic
- Activity (Mus musculus [2]): Non-toxic
- Activity (Mus musculus [3]): Non-toxic
- Activity (Mus musculus [4]): Non-toxic
- Activity (Mus musculus [5]): Non-toxic
- Activity (Mus musculus [6]): Non-toxic

SMILES: O=C(NCCN1CCCC1)c1cc(=O)c2ccccc2[nH]1
- Activity (Hippocampus): inactive

SMILES: O=C(c1cc(=O)c2ccccc2[nH]1)N1CCN(Cc2ccccc2)CC1
- Activity (Hippocampus): inactive

SMILES: O=C(NCCN1CCCCC1)c1cc(=O)c2ccccc2[nH]1
- Activity (Hippocampus): inactive

SMILES: O=C(c1cc(=O)c2ccccc2[nH]1)N1CCNCC1
- Activity (Hippocampus): inactive

SMILES: CN1CCN(C(=O)c2cc(=O)c3ccccc3[nH]2)CC1
- Activity (Hippocampus): inactive

SMILES: Nc1ccccc1C(=O)C[C@H](N)C(=O)O.O=S(=O)(O)O
- Activity (Mus musculus [1]): Toxic
- Activity (Mus musculus [2]): Non-toxic
- Activity (Mus musculus [3]): Non-toxic
- Activity (Mus musculus [4]): Non-toxic
- Activity (Mus musculus [5]): Non-toxic
- Activity (Mus musculus [6]): Toxic
- Activity (Hippocampus): inactive

SMILES: CN(C)CCCNC(=O)c1cc(=O)c2ccccc2[nH]1
- inhibition (Rattus norvegicus [7]): inactive
- Activity (Hippocampus): inactive

SMILES: O=C(NCCN1CCOCC1)c1cc(=O)c2ccccc2[nH]1
- Activity (Hippocampus): inactive

SMILES: CCN(CC)CCNC(=O)c1cc(=O)c2ccccc2[nH]1
- Activity (Hippocampus): inactive

SMILES: CN(C)CCNC(=O)c1cc(O)c2ccccc2n1.Cl
- Activity (Mus musculus [8]): Non-toxic
- Activity (Mus musculus [9]): Toxic
- Activity (Mus musculus [10]): Non-toxic
- Activity (Mus musculus [11]): Non-toxic
- inhibition in vivo at 200 mg/kg/day (Rattus norvegicus [12]): 30%
- Activity (Mus musculus [13]): Non-toxic
- Activity (Hippocampus): 50%
- inhibition in vivo at 200 mg/kg/day (Rattus norvegicus [14]): 25%
- Activity (Mus musculus [15]): Non-toxic
